The record followed here is ChEMBL document CHEMBL1153389, “Identification of novel antibacterial peptides by chemoinformatics and machine learning” (2009).

Common to all, as to assay type: functional
In assay [1] the test system is Enterococcus faecium. Put plainly: Antimicrobial activity against vancomycin-resistant Enterococcus faecium t62764(VanB) isolate after overnight incubation by broth microdilution method. In short, it runs like this:
(§1)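 Modified broth microdilution in polypropylene 96-well plates with Mueller-Hinton (MH) medium. Bulk-synthesized peptides were serially diluted at 10-fold final strength in 0.01% acetic acid with 0.2% BSA, then added 1:10 to MH. Inoculum came from an overnight culture at a final (2-7) × 10^5 CFU/mL. Plates were incubated overnight at 37 °C. MIC was the lowest concentration with no visible growth.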
A general note: Dilution methods test growth across graded concentrations, often in twofold steps.

The subject of assay [2] is Pseudomonas aeruginosa. Put plainly: Antimicrobial activity against Pseudomonas aeruginosa LES400 after overnight incubation by broth microdilution method. In short, it runs like this:
as §1

In assay [3] the test system is Pseudomonas aeruginosa. Put plainly: Antimicrobial activity against Pseudomonas aeruginosa H103 after overnight incubation by broth microdilution method. In a few lines:
(§2)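 Modified broth microdilution. Peptides are serially diluted in 0.01% acetic acid with 0.2% BSA at 10-fold the final concentration, then added to MH medium in polypropylene plates. Bacteria from an overnight culture are added to a final (2-7) × 10^5 CFU/mL. Plates are incubated overnight at 37 °C. MIC is the lowest concentration with no visible growth.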

The test system of assay [4] is Pseudomonas aeruginosa. The experiment in a line: Antimicrobial activity against Pseudomonas aeruginosa H1027 after overnight incubation by broth microdilution method. In short, it runs like this:
as §2

Assay [5] has as its system Pseudomonas aeruginosa. Put plainly: Antimicrobial activity against Pseudomonas aeruginosa H1001 expressing luciferase gene assessed as ratio antimicrobial IC50 for drug to Bac2A peptide by luminescence assay. In a few lines:
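Peptides are made by SPOT synthesis on cellulose, cleaved, and the spots placed in plate wells. Overnight P. aeruginosa H1001 (fliC::luxCDABE) is diluted 1:500 in 100 mM Tris-HCl pH 7.3 with 20 mM glucose and added to the wells. After 30 min, serial dilutions (8 rows) are made. Luminescence is read at 4 h. IC50 is taken from a sigmoid fit and expressed relative to Bac2A run in the same series.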

For assay [6], the system named is Pseudomonas aeruginosa. The experiment in a line: Antimicrobial activity against multidrug-resistant Pseudomonas aeruginosa Brazil 198 isolate after overnight incubation by broth microdilution method. In a few lines:
as §1

In assay [7] the test system is Escherichia coli. Put plainly: Antimicrobial activity against extended-spectrum beta-lactamase producing Escherichia coli 63103 after overnight incubation by broth microdilution method. In short, it runs like this:
as §2

Assay [8] deals with Enterococcus faecalis. The experiment in a line: Antimicrobial activity against vancomycin-resistant Enterococcus faecalis f43559 (VanB) isolate after overnight incubation by broth microdilution method. In a few lines:
as §1

Another assay has as its system Enterobacter cloacae. The experiment in a line: Antimicrobial activity against class C chromosomal beta lactamase expressing Enterobacter cloacae 218R after overnight incubation by broth microdilution method. In a few lines: as §2
Assay [9] deals with Klebsiella pneumoniae. Put plainly: Antimicrobial activity against extended-spectrum beta-lactamase-resistant Klebsiella pneumoniae 61962 after overnight incubation by broth microdilution method. In short, it runs like this: as §1
The test system of assay [10] is Pseudomonas aeruginosa. The experiment in a line: Antimicrobial activity against multidrug-resistant Pseudomonas aeruginosa Brazil 213 isolate after overnight incubation by broth microdilution method. In short, it runs like this: as §1
Assay [11] deals with Enterococcus faecalis. The experiment in a line: Antimicrobial activity against vancomycin-resistant Enterococcus faecalis w6190(VanA) isolate after overnight incubation by broth microdilution method. In short, it runs like this:
as §1

For assay [12], the system named is Enterococcus faecalis. Put plainly: Antimicrobial activity against Enterococcus faecalis ATCC 29212 after overnight incubation by broth microdilution method. In short, it runs like this:
as §2

Assay [13] has as its system Pseudomonas aeruginosa. Put plainly: Antimicrobial activity against multidrug-resistant Pseudomonas aeruginosa Brazil 9 isolate after overnight incubation by broth microdilution method. In short, it runs like this: as §1
The test system of assay [14] is Enterococcus faecium. The experiment in a line: Antimicrobial activity against vancomycin-resistant Enterococcus faecium mic80(VanA) isolate after overnight incubation by broth microdilution method. In a few lines:
as §1

Assay [15] deals with Pseudomonas aeruginosa. The experiment in a line: Antimicrobial activity against Pseudomonas aeruginosa H1030 after overnight incubation by broth microdilution method. In a few lines:
as §1

In assay [16] the test system is Staphylococcus aureus. Put plainly: Antimicrobial activity against Staphylococcus aureus ATCC 25923 after overnight incubation by broth microdilution method. In short, it runs like this:
as §1

The subject of assay [17] is Escherichia coli. The experiment in a line: Antimicrobial activity against extended-spectrum beta-lactamase producing Escherichia coli 64771 after overnight incubation by broth microdilution method. In a few lines:
as §2

Assay [18] deals with Stenotrophomonas maltophilia. Put plainly: Antimicrobial activity against Pseudomonas maltophilia ATCC 13637 after overnight incubation by broth microdilution method. In a few lines: as §2
For assay [19], the system named is Klebsiella pneumoniae. The experiment in a line: Antimicrobial activity against extended-spectrum beta-lactamase-resistant Klebsiella pneumoniae 63575 after overnight incubation by broth microdilution method. In short, it runs like this:
as §1

The subject of assay [20] is Staphylococcus aureus. Put plainly: Antimicrobial activity against methicillin-resistant Staphylococcus aureus C623 after overnight incubation by broth microdilution method. In a few lines: as §1

With H-RWRRWKWWL-OH, the MIC (in general, the least concentration at which growth counts as inhibited) came out at 1.4 µM against Enterococcus faecium [1]; 5.8 µM in the assay on Pseudomonas aeruginosa [2]; 2.9 µM against Pseudomonas aeruginosa [3]; 0.3 µM against Pseudomonas aeruginosa [4]; 12 µM against Pseudomonas aeruginosa [6]; 5.7 µM with Escherichia coli [7]. The MIC against Enterococcus faecalis [8] was 92 µM; against Enterobacter cloacae, 5.8 µM; against Klebsiella pneumoniae [9] it was 46 µM; against Pseudomonas aeruginosa [10], 23 µM; against Enterococcus faecalis [11], 92 µM; with Enterococcus faecalis [12] it was 23 µM. Further, the MIC in the assay with Pseudomonas aeruginosa [13] stood at 12 µM; in the assay with Enterococcus faecium [14], 5.7 µM; with Pseudomonas aeruginosa [15], 12 µM; against Staphylococcus aureus [16], 2.9 µM; with Escherichia coli [17], 2.9 µM; in [18] it was 0.7 µM. Moreover, the figures for the MIC with Klebsiella pneumoniae [19] and in the assay on Staphylococcus aureus [20] were 11 µM and 2.9 µM, respectively. In addition, in the assay on Pseudomonas aeruginosa [5], the “Ratio IC50” value amounted to 0.08.
H-IWWKWRRWV-OH: the MIC against Enterococcus faecium [1] came to 3 µM; against Pseudomonas aeruginosa [2], 12 µM; in the assay with Pseudomonas aeruginosa [3], 6 µM; in the assay on Pseudomonas aeruginosa [4], 6 µM; in the assay on Pseudomonas aeruginosa [6] it was 12 µM; with Escherichia coli [7] it was 24 µM. For the same substance, the MIC in the assay with Enterococcus faecalis [8] came to 48 µM; against Enterobacter cloacae, 6 µM; against Klebsiella pneumoniae [9] it was 96 µM; against Pseudomonas aeruginosa [10], 48 µM; against Enterococcus faecalis [11], 48 µM; against Enterococcus faecalis [12], 24 µM. Also, the MIC against Pseudomonas aeruginosa [13] was 48 µM; with Enterococcus faecium [14], 6 µM; against Pseudomonas aeruginosa [15], 48 µM; against Staphylococcus aureus [16], 3 µM; with Escherichia coli [17], 6 µM; in assay [18], 1.5 µM. The MIC in the assay with Klebsiella pneumoniae [19] was 12 µM; against Staphylococcus aureus [20], 3 µM. Moreover, the “Ratio IC50” value in the assay with Pseudomonas aeruginosa [5] was 0.29.
Regarding H-RRFKFIRWW-OH, the MIC against Enterococcus faecium [1] worked out at 6.1 µM; against Pseudomonas aeruginosa [2] it was 12 µM; in the assay on Pseudomonas aeruginosa [3] it was 6.1 µM; in the assay on Pseudomonas aeruginosa [4], 3.1 µM; in the assay on Pseudomonas aeruginosa [6], 49 µM; against Escherichia coli [7], 12 µM. For the same substance, the MIC is 49 µM with Enterococcus faecalis [8]; 12 µM against Enterobacter cloacae; 98 µM against Klebsiella pneumoniae [9]; 49 µM in the assay on Pseudomonas aeruginosa [10]; 98 µM with Enterococcus faecalis [11]; 12 µM against Enterococcus faecalis [12]. Also, the minimal inhibitory concentration (MIC) in the assay on Pseudomonas aeruginosa [13] is 24 µM; against Enterococcus faecium [14] it was 6.1 µM; against Pseudomonas aeruginosa [15], 49 µM; with Staphylococcus aureus [16], 6.1 µM; in the assay with Escherichia coli [17], 12 µM; in assay [18], 0.8 µM. The results for the MIC in the assay with Klebsiella pneumoniae [19] and with Staphylococcus aureus [20] were 49 µM and 6.1 µM, respectively. For the same substance, in the assay with Pseudomonas aeruginosa [5], the “Ratio IC50” value was determined as 0.24.
For H-WKRWWKKWR-OH, the MIC against Enterococcus faecium [1] worked out at 5.8 µM; against Pseudomonas aeruginosa [2], 23 µM; against Pseudomonas aeruginosa [3] it was 23 µM; in the assay with Pseudomonas aeruginosa [4] it was 5.8 µM; against Pseudomonas aeruginosa [6], 46 µM; in the assay on Escherichia coli [7] it was 23 µM. Besides, the MIC against Enterococcus faecalis [8] was more than 186 µM; in the assay on Enterobacter cloacae, 93 µM; against Klebsiella pneumoniae [9], 186 µM; against Pseudomonas aeruginosa [10], 93 µM; in the assay with Enterococcus faecalis [11] it was more than 186 µM; against Enterococcus faecalis [12] it was 93 µM. Further, the minimum inhibitory concentration (MIC) in the assay with Pseudomonas aeruginosa [13] turned out to be 46 µM; in the assay on Enterococcus faecium [14], 23 µM; against Pseudomonas aeruginosa [15], 46 µM; against Staphylococcus aureus [16], 5.8 µM; in the assay on Escherichia coli [17] it was 2.9 µM; in assay [18], 1.4 µM. Further, the MIC is 46 µM with Klebsiella pneumoniae [19] and 5.8 µM against Staphylococcus aureus [20]. For the same substance, the “Ratio IC50” value in the assay with Pseudomonas aeruginosa [5] came to 0.2.
For H-WRWWKIWKR-OH, the MIC turned out to be 1.5 µM against Enterococcus faecium [1]; 12 µM in the assay on Pseudomonas aeruginosa [2]; 5.9 µM against Pseudomonas aeruginosa [3]; 1.5 µM against Pseudomonas aeruginosa [4]; 24 µM in the assay with Pseudomonas aeruginosa [6]; 5.9 µM with Escherichia coli [7]. For the same substance, the MIC worked out at 94 µM against Enterococcus faecalis [8]; 12 µM in the assay with Enterobacter cloacae; 94 µM in the assay on Klebsiella pneumoniae [9]; 47 µM in the assay on Pseudomonas aeruginosa [10]; 94 µM against Enterococcus faecalis [11]; 24 µM against Enterococcus faecalis [12]. Besides, the MIC with Pseudomonas aeruginosa [13] was 24 µM; in the assay with Enterococcus faecium [14], 5.9 µM; against Pseudomonas aeruginosa [15], 47 µM; against Staphylococcus aureus [16] it was 3 µM; with Escherichia coli [17], 5.9 µM; in assay [18], 0.8 µM. Besides, the MIC against Klebsiella pneumoniae [19] came to 24 µM; in the assay on Staphylococcus aureus [20], 3 µM. Also, the “Ratio IC50” value in the assay with Pseudomonas aeruginosa [5] was found to be 0.14.
Regarding H-KIWWWWRKR-OH, the MIC was 1.5 µM against Enterococcus faecium [1]; 47 µM in the assay with Pseudomonas aeruginosa [2]; 5.9 µM in the assay on Pseudomonas aeruginosa [3]; 5.9 µM in the assay on Pseudomonas aeruginosa [4]; 24 µM against Pseudomonas aeruginosa [6]; 12 µM against Escherichia coli [7]. The MIC with Enterococcus faecalis [8] amounted to 94 µM; against Enterobacter cloacae, 94 µM; against Klebsiella pneumoniae [9], 189 µM; against Pseudomonas aeruginosa [10], 47 µM; in the assay on Enterococcus faecalis [11], 94 µM; against Enterococcus faecalis [12], 24 µM. For the same substance, the MIC amounted to 47 µM with Pseudomonas aeruginosa [13]; 5.9 µM with Enterococcus faecium [14]; 12 µM in the assay with Pseudomonas aeruginosa [15]; 5.9 µM with Staphylococcus aureus [16]; 5.9 µM with Escherichia coli [17]; 3 µM in assay [18]. Also, the MIC with Klebsiella pneumoniae [19] is 47 µM; in the assay on Staphylococcus aureus [20], 5.9 µM. Further, in the assay on Pseudomonas aeruginosa [5], the “Ratio IC50” value is 0.13.
As to H-WKKWWKRRW-OH, the MIC in the assay on Enterococcus faecium [1] came to 5.8 µM; in the assay with Pseudomonas aeruginosa [2] it was 46 µM; against Pseudomonas aeruginosa [3], 23 µM; against Pseudomonas aeruginosa [4] it was 5.8 µM; in the assay with Pseudomonas aeruginosa [6] it was 46 µM; with Escherichia coli [7], 23 µM. The MIC was more than 186 µM in the assay on Enterococcus faecalis [8]; 23 µM against Enterobacter cloacae; 186 µM with Klebsiella pneumoniae [9]; 93 µM against Pseudomonas aeruginosa [10]; more than 186 µM against Enterococcus faecalis [11]; 93 µM in the assay with Enterococcus faecalis [12]. Further, the MIC in the assay on Pseudomonas aeruginosa [13] is 46 µM; with Enterococcus faecium [14], 12 µM; in the assay on Pseudomonas aeruginosa [15], 46 µM; against Staphylococcus aureus [16], 1.4 µM; in the assay on Escherichia coli [17] it was 2.9 µM; in assay [18], 1.4 µM. Moreover, the MIC against Klebsiella pneumoniae [19] stood at 46 µM; against Staphylococcus aureus [20], 2.9 µM. Moreover, the “Ratio IC50” value in the assay with Pseudomonas aeruginosa [5] came out at 0.19.
Consider H-RKWIWRWFL-OH, for which the MIC is 3.1 µM in the assay with Enterococcus faecium [1]; 6.1 µM with Pseudomonas aeruginosa [2]; 6.1 µM against Pseudomonas aeruginosa [3]; 1.5 µM in the assay with Pseudomonas aeruginosa [4]; 3.1 µM against Pseudomonas aeruginosa [6]; 1.5 µM in the assay on Escherichia coli [7]. Moreover, the MIC was found to be 24 µM in the assay with Enterococcus faecalis [8]; 3 µM in the assay on Enterobacter cloacae; 3.1 µM in the assay on Klebsiella pneumoniae [9]; 6.1 µM in the assay on Pseudomonas aeruginosa [10]; 24 µM with Enterococcus faecalis [11]; 6.1 µM against Enterococcus faecalis [12]. In addition, the MIC is 12 µM against Pseudomonas aeruginosa [13]; 3.1 µM in the assay with Enterococcus faecium [14]; 3.1 µM against Pseudomonas aeruginosa [15]; 3.1 µM against Staphylococcus aureus [16]; 1.5 µM in the assay on Escherichia coli [17]; 1.5 µM in [18]. In addition, the minimum inhibitory concentration (MIC) in the assay with Klebsiella pneumoniae [19] and with Staphylococcus aureus [20] was 3.1 µM each time. Further, the “Ratio IC50” value with Pseudomonas aeruginosa [5] is 0.15.
